Results reported in ChEMBL document CHEMBL5712904 (Cancers (Basel), 2018).
Values belong to the molecule of their own block, whether it stands above or below them. The source made the active and inactive calls. No cut-off for these calls is given here.

What was measured:
OVCAR-3 [1] = test: Upregulation of GLUT1 in human OVCAR-3 cells at 0.25 mM after 24 hrs by immunoblotting analysis; type: functional, cell-based
SK-OV-3 [2] = test: […] of glycolysis in human SK-OV-3 cells ssessed as decrease in conversion of D-[5-3H(N)]-glucose to 3H2O at 0.25 mM incubated for 24 hrs by liquid scintillation counting; type: functional, cell-based
Procedure, shortened: (§1)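 Medium was acidified to 0.2 N HCl, and 3H2O was allowed to diffuse into water for 3 days before scintillation counting. Results are given as % glucose conversion/5 × 10^5 cells/6 h, triplicates.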

SK-OV-3 [3] = test: Upregulation of GLUT1 in human SK-OV-3 cells at 0.25 mM after 24 hrs by immunoblotting analysis; type: functional, cell-based
OVCAR-3 [4] = test: […] of glycolysis in human OVCAR-3 cells ssessed as decrease in conversion of D-[5-3H(N)]-glucose to 3H2O at 0.25 mM incubated for 24 hrs by liquid scintillation counting; type: functional, cell-based; procedure, shortened: as §1
OVCAR-3 [5] = test: Upregulation of GLUT1 in human OVCAR-3 cells at 2 mM after 24 hrs by immunoblotting analysis; type: functional, cell-based
OVCAR-3 [6] = test: […] of glycolysis in human OVCAR-3 cells ssessed as decrease in conversion of D-[5-3H(N)]-glucose to 3H2O at 2 mM incubated for 24 hrs by liquid scintillation counting; type: functional, cell-based; procedure, shortened: as §1
SK-OV-3 [7] = test: Upregulation of GLUT1 in human SKOV-3 cells at 2 mM after 24 hrs by immunoblotting analysis; type: functional, cell-based
SK-OV-3 [8] = test: […] of glycolysis in human SK-OV-3 cells ssessed as decrease in conversion of D-[5-3H(N)]-glucose to 3H2O at 2 mM incubated for 24 hrs by liquid scintillation counting; type: functional, cell-based; procedure, shortened: as §1
OVCAR-3 [9] = test: […] of glycolysis in human OVCAR-3 cells ssessed as decrease in conversion of D-[5-3H(N)]-glucose to 3H2O at 50 nM incubated for 24 hrs by liquid scintillation counting; type: functional, cell-based; procedure, shortened: as §1
SK-OV-3 [10] = test: Upregulation of GLUT1 in human SK-OV-3 cells at 50 nM after 24 hrs by immunoblotting analysis; type: functional, cell-based
SK-OV-3 [11] = test: […] of glycolysis in human SK-OV-3 cells ssessed as decrease in conversion of D-[5-3H(N)]-glucose to 3H2O at 50 nM incubated for 24 hrs by liquid scintillation counting; type: functional, cell-based; procedure, shortened: as §1
OVCAR-3 [12] = test: Upregulation of GLUT1 in human OVCAR-3 cells at 50 […] after 24 hrs by immunoblotting analysis; type: functional, cell-based
[13] = Toxicity in NSG mouse xenografted with human derived High-grade serous ovarian cancer cell model of OVC-PDX2 assessed as reduction in body weight at 4 mg/kg/day, po for 30 days relative to control; type: organism-based; settings: in vivo, 720 h, time 30 day
Procedure, shortened: (§2)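 Serous ovarian carcinoma fragments of 1–2 mm3 were implanted s.c. on the right flank of 6–8-week female NSG mice and re-passaged at about 1 cm3. At an average of 100 mm3, mice were grouped 5 per group and gavaged with 4 mg/kg/day for 30 days. Caliper volume was calculated as lw2/2, with body weight monitored and endpoint xenografts weighed.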

HEY [14] = test: Antiproliferative activity against human HEY cells assessed as decrease in size of colonies at 75nM after 3 weeks by crystal violet staining based assay; type: functional, cell-based
[15] = Antitumor activity against human derived High-grade serous ovarian cancer cell xenografted in NSG mouse model of OVC-PDX2 assessed as decrease in tumor weight at 4 mg/kg/day, po 30 days relative to control; type: functional, Ovarian carcinoma cell; design: scale not given: the % may be the effect or the level left; settings: time 30 day; procedure, shortened: as §2
SK-OV-3 [16] = test: Antiproliferative activity against human SK-OV-3 cells assessed as decrease in size colonies at 75nM after 3 weeks by crystal violet staining based assay; type: functional, cell-based
Procedure, shortened: (§3)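 Soft agar colony assay: wells pre-coated with 0.6% agar in complete medium, with cells overlaid in medium containing 0.3% agar. Fresh 0.3% agar medium was added every 3–5 days. Inhibitor was 75 nM for SKOV-3 and OVCAR-3. After 3 weeks, colonies were crystal violet stained and counted above 100 μm diameter (SKOV-3, A2780) or 50 μm (OVCAR-3), reported as colonies per well.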

SK-OV-3 [17] = test: Antiproliferative activity against human SK-OV-3 cells assessed as reduction in cell viability after 72 hrs MTT assay; type: functional, cell-based; settings: SK-OV-3, 72 h
Procedure, shortened: (§4)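 Cells in RPMI 1640 with 10% FBS were exposed to inhibitor over a range up to 10 µM for 72 h. Viability was read by MTT staining with absorbance at 570 nm, and IC50 was obtained by curve fitting. Data are mean ± SD of triplicates, representative of 3 independent experiments.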

[18] = Toxicity in NSG mouse xenografted with human derived High-grade serous ovarian cancer cell model of OVC-PDX3 assessed as reduction in body weight at 4 mg/kg/day, po for 30 days relative to control; type: organism-based; settings: in vivo, 720 h, time 30 day; procedure, shortened: as §2
A2780 [19] = test: Antiproliferative activity against human A2780 cells assessed as decrease in size of colonies at 75nM after 3 weeks by crystal violet staining based assay; type: functional, cell-based; procedure, shortened: as §3
[20] = Antitumor activity against human derived High-grade serous ovarian cancer cell xenografted in NSG mouse model of OVC-PDX2 assessed as decrease in tumor volume at 4 mg/kg/day, po 30 days relative to control; type: functional, Ovarian carcinoma cell; design: scale not given: the % may be the effect or the level left; settings: time 30 day; procedure, shortened: as §2
OVCAR-3 [21] = test: Antiproliferative activity against human OVCAR-3 cells assessed as reduction in number of cells at 25 to 75 nM after 24 hrs; type: functional, cell-based; settings: dose 25-75 nM
Procedure, shortened: (§5)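 Cells were grown in 12-well plates in RPMI 1640 with 10% FBS and treated with 0, 25, 50 or 75 nM inhibitor for 24 h. They were then trypsinized and counted with a Coulter counter. Data are mean ± SD of triplicates.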

A2780 [22] = test: Antiproliferative activity against human A2780 cells assessed as reduction in cell viability up to 2 uM after 72 hrs by MTT assay; type: functional, cell-based; procedure, shortened: as §4
OVCAR-3 [23] = test: Antiproliferative activity against human OVCAR-3 cells assessed as reduction in number of cells at 75 nM after 24 to 72 hrs; type: functional, cell-based; settings: time 24-72 hrs
Procedure, shortened: (§6)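 For 72-h growth curves, cells in 12-well plates in RPMI 1640 with 10% FBS were grown with or without 75 nM inhibitor. Cell numbers were determined by Coulter counting after trypsinization. Data are mean ± SD of triplicates.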

A2780 [24] = test: Antiproliferative activity against human A2780 cells assessed as decrease in number of colonies at 75nM after 3 weeks by crystal violet staining based assay; type: functional, cell-based; procedure, shortened: as §3
HEY [25] = test: Antiproliferative activity against human HEY cells assessed as reduction in cell viability after 72 hrs MTT assay; type: functional, cell-based; procedure, shortened: as §4
A2780 [26] = test: Antiproliferative activity against human A2780 cells assessed as reduction in number of cells at 75 nM after 24 to 72 hrs; type: functional, cell-based; settings: time 24-72 hrs; procedure, shortened: as §6
SK-OV-3 [27] = test: Antiproliferative activity against human SK-OV-3 cells assessed as decrease in number of colonies at 75nM after 3 weeks by crystal violet staining based assay; type: functional, cell-based; procedure, shortened: as §3
OVCAR-3 [28] = test: Antiproliferative activity against human OVCAR-3 cells assessed as reduction in cell viability after 72 hrs by MTT assay; type: functional, cell-based; settings: OVCAR-3, 72 h; procedure, shortened: as §4
HEY [29] = test: Antiproliferative activity against human HEY cells assessed as reduction in number of cells at 75 nM after 24 to 72 hrs; type: functional, cell-based; settings: time 24-72 hrs; procedure, shortened: as §6
OVCAR-3 [30] = test: Antiproliferative activity against human OVCAR-3 cells assessed as decrease in size of colonies at 75nM after 3 weeks by crystal violet staining based assay; type: functional, cell-based; procedure, shortened: as §3
OVCAR-3 [31] = test: Antiproliferative activity against human OVCAR-3 cells assessed as decrease in number of colonies at 75nM after 3 weeks by crystal violet staining based assay; type: functional, cell-based; procedure, shortened: as §3
SK-OV-3 [32] = test: Antiproliferative activity against human SK-OV-3 cells assessed as reduction in number of cells at 75 nM after 24 to 72 hrs; type: functional, cell-based; settings: time 24-72 hrs; procedure, shortened: as §6
HEY [33] = test: Antiproliferative activity against human HEY cells assessed as decrease in number of colonies at 75nM after 3 weeks by crystal violet staining based assay; type: functional, cell-based
SK-OV-3 [34] = test: Antitumor activity against human SK-OV-3 cells xenografted in NSG mouse assessed as reduction tumor weight at 4.5 mg/kg/day, po for 4 weeks relative to control; type: functional; design: scale not given: the % may be the effect or the level left
Procedure, shortened: (§7)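 Female NSG mice aged 6–7 weeks received 4 × 10^6 SKOV-3 cells in serum-free medium s.c. on the right flank. At about 100 mm3, mice were grouped 5 per group and gavaged daily at 0, 1.5, 3 or 4.5 mg/kg for 28 days. Caliper volume was calculated as lw2/2, with body weights tracked and endpoint tumors weighed; mean ± SD.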

SK-OV-3 [35] = test: Antiproliferative activity against human SK-OV-3 cells assessed as reduction in number of cells at 25 to 75 nM after 24 hrs; type: functional, cell-based; settings: dose 25-75 nM; procedure, shortened: as §5
[36] = Antitumor activity against human derived High-grade serous ovarian cancer cell xenografted in NSG mouse model of OVC-PDX3 assessed as decrease in tumor volume at 4 mg/kg/day, po 30 days relative to control; type: functional, Ovarian carcinoma cell; design: scale not given: the % may be the effect or the level left; settings: time 30 day; procedure, shortened: as §2
[37] = Toxicity in NSG mouse xenografted with SK-OV-3 cells assessed as reduction in body weight at 4.5 mg/kg/day, po for 4 weeks relative to control; type: organism-based; design: scale not given: the % may be the effect or the level left; settings: in vivo, 672 h; procedure, shortened: as §7
[38] = Antitumor activity against human derived High-grade serous ovarian cancer cell xenografted in NSG mouse model of OVC-PDX3 assessed as decrease in tumor weight at 4 mg/kg/day, po 30 days relative to control; type: functional, Ovarian carcinoma cell; design: scale not given: the % may be the effect or the level left; settings: time 30 day; procedure, shortened: as §2
SK-OV-3 [39] = test: Antitumor activity against human SK-OV-3 cells xenografted in NSG mouse assessed as reduction tumor volume at 4.5 mg/kg/day, po for 4 weeks relative to control; type: functional; design: scale not given: the % may be the effect or the level left; procedure, shortened: as §7

SMILES: CCOC(=O)[C@@]1(CCCCCCOc2ccc(Cl)cc2)CO1
Activity (OVCAR-3 [1]): Active
Activity (SK-OV-3 [2]): Active
Activity (SK-OV-3 [3]): Active
Activity (OVCAR-3 [4]): Active

SMILES: CN(C)C(=N)NC(=N)N
Activity (OVCAR-3 [5]): Active
Activity (OVCAR-3 [6]): Active
Activity (SK-OV-3 [7]): Active
Activity (SK-OV-3 [8]): Active

SMILES: COc1ccc([C@@H](O)[C@@H](C)Oc2ccc([C@H]3O[C@H](c4ccc(O[C@H](C)[C@H](O)c5ccc6c(c5)OCO6)c(OC)c4)[C@H](C)[C@H]3C)cc2OC)cc1OC
Activity (OVCAR-3 [9]): Active
Activity (SK-OV-3 [10]): Active
Activity (SK-OV-3 [11]): Active
Activity (OVCAR-3 [12]): Active

IC50 (SK-OV-3 [17]): 188 nM
IC50 (OVCAR-3 [28]): 60 nM
SMILES: Cc1c(NC(=O)c2cc(C(N)=O)nc3cc(F)ccc23)c(C(F)(F)F)nn1Cc1ccc(C#N)cc1 [BAY-876]
Activity [13]: Non-Toxic
Activity (HEY [14]): Active
Activity [15]: 50%
Activity (SK-OV-3 [16]): Active
Activity [18]: Non-Toxic
Activity (A2780 [19]): inactive
Activity [20]: >60%
Activity (OVCAR-3 [21]): Dose-Dependent Effect
Activity (A2780 [22]): inactive
Activity (OVCAR-3 [23]): Active
Activity (A2780 [24]): inactive
IC50 (HEY [25]): 1000 nM
Activity (A2780 [26]): inactive
Activity (SK-OV-3 [27]): Active
Activity (HEY [29]): Active
Activity (OVCAR-3 [30]): Active
Activity (OVCAR-3 [31]): Active
Activity (SK-OV-3 [32]): Active
Activity (HEY [33]): Active
Activity (SK-OV-3 [34]): 66%
Activity (SK-OV-3 [35]): Dose-Dependent Effect
Activity [36]: >60%
Activity [37]: 18%
Activity [38]: 71%
Activity (SK-OV-3 [39]): 68%
